Measurements from ChEMBL document CHEMBL1250435, “Synthesis of a series of caffeic acid phenethyl amide (CAPA) fluorinated derivatives: comparison of cytoprotective effects to caffeic acid phenethyl ester (CAPE)” (Bioorg Med Chem, 2010).
Calls of active or inactive are those of the source. No cut-off for these calls is given here.

Assays:
HUVEC [1] = assay: Cytoprotective activity against H2O2-induced oxidative stress in HUVEC cells at 20 uM after 18 hrs by Cell-Titer Blue assay; type: functional, cell-based; conditions: Homo sapiens
Procedure, shortened: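 Confluent HUVEC (passage doublings 2–5) incubated 5 h at 37 °C with compound at 20 µM in MCDB 131 (from DMSO stock), washed twice with MCDB 131, then 2 mM H2O2 for 1 h at 37 °C. H2O2 removed, cells recovered 18 h in complete medium. Viability by 10% CellTiter-Blue fluorescence, compared with vehicle+H2O2 and unexposed cells. Mean ± SD, ANOVA with Tukey-Kramer.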

HUVEC [2] = assay: Cytotoxicity against HUVEC cells at 10 to 60 uM after 24 hrs by Cell-Ttiter blue assay; type: cell-based; conditions: human
Procedure, shortened: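 Confluent HUVEC (population doublings 2–5) exposed 24 h at 37 °C to compound at 10, 20, 40 or 60 µM, diluted from DMSO stock into MCDB 131 (vehicle 0.1% DMSO). Medium replaced with 10% CellTiter-Blue for 2 h at 37 °C, fluorescence read at ex 545/em 590 nm. Viability expressed as % of vehicle control; below 90% of control scored toxic.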

HUVEC [3] = assay: Cytoprotective activity against H2O2-induced oxidative stress in HUVEC cells after 18 hrs by Cell-Titer Blue assay; type: functional, cell-based; conditions: Homo sapiens
Procedure, shortened: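 Confluent HUVEC (population doublings 2–5, gelatin-coated 96-well) pretreated 5 h at 37 °C with compound at 1, 5, 20, 40 and 60 µM (DMSO stock diluted in MCDB 131), washed twice, exposed to 2 mM H2O2 for 1 h at 37 °C, then 18 h recovery in complete MCDB 131. Viability by 10% CellTiter-Blue fluorescence. % cytoprotection = (well − DMSO+H2O2 mean)/DMSO-only mean. EC50 by linear regression of first three points.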

Compound	Activity (HUVEC [1])	Activity (HUVEC [2])	EC50 (HUVEC [3])
O=C(/C=C/c1cc(O)c(O)cc1F)NCCc1ccccc1	Active		
O=C(/C=C/c1ccc(O)c(F)c1)NCCc1ccccc1	Active		
O=C(/C=C/c1cc(O)c(O)c(F)c1)NCCc1ccccc1	Active	Toxic	
O=C(/C=C/c1ccc(O)c(O)c1)OCCc1ccccc1 [CAFFEIC ACID PHENETHYL ESTER]			8 µM
O=C(/C=C/c1ccc(O)c(O)c1)NCCc1ccccc1 [CAFFEIC ACID PHENETHYL AMIDE]			2 µM
